ChEMBL document CHEMBL3421570, “Combinatorial Libraries As a Tool for the Discovery of Novel, Broad-Spectrum Antibacterial Agents Targeting the ESKAPE Pathogens” (J Med Chem, 2015)
Calls of active or inactive are those of the source. The calls are words filed in the database; no cut-off is given here.

Experiments:
Enterococcus faecium [1] = assay: Antimicrobial activity against Enterococcus faecium assessed as inhibition of microbial growth after 24 hrs; assay type: functional
How it was run: (§1)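 Broth microdilution against multidrug-resistant clinical ESKAPE isolates. Overnight cultures (TSB for Gram-positives, LB for Gram-negatives) diluted 1:1000 in fresh medium, compound in DMF (≤2.0% DMF) added at decreasing concentrations, 37°C.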

Staphylococcus aureus [2] = assay: Antimicrobial activity against Staphylococcus aureus assessed as inhibition of microbial growth after 24 hrs; assay type: functional; how it was run: as §1
Klebsiella pneumoniae [3] = assay: Antimicrobial activity against Klebsiella pneumoniae assessed as inhibition of microbial growth after 24 hrs; assay type: functional; how it was run: as §1
Acinetobacter baumannii [4] = assay: Antimicrobial activity against Acinetobacter baumannii assessed as inhibition of microbial growth after 24 hrs; assay type: functional; how it was run: as §1
Pseudomonas aeruginosa [5] = assay: Antimicrobial activity against Pseudomonas aeruginosa assessed as inhibition of microbial growth after 24 hrs; assay type: functional; how it was run: as §1
Enterobacter cloacae [6] = assay: Antimicrobial activity against Enterobacter cloacae assessed as inhibition of microbial growth after 24 hrs; assay type: functional; how it was run: as §1
Klebsiella pneumoniae [7] = assay: Antimicrobial activity against Klebsiella pneumoniae assessed as inhibition of microbial growth at 45 uM after 24 hrs; assay type: functional, organism-based
How it was run: (§2)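 Broth microdilution single-concentration read: overnight cultures diluted 1:1000, compound in DMF (≤2.0%) added, 37°C for 24 h, growth inhibition scored visually by lack of turbidity; triplicate. Gram-positives grown in TSB, Gram-negatives in LB.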

Enterococcus faecium [8] = assay: Antimicrobial activity against Enterococcus faecium assessed as inhibition of microbial growth at 45 uM after 24 hrs; assay type: functional, organism-based; how it was run: as §2
Staphylococcus aureus [9] = assay: Antimicrobial activity against Staphylococcus aureus assessed as inhibition of microbial growth at 45 uM after 24 hrs; assay type: functional, organism-based; how it was run: as §2
Enterobacter cloacae [10] = assay: Antimicrobial activity against Enterobacter cloacae assessed as inhibition of microbial growth at 45 uM after 24 hrs; assay type: functional, organism-based; how it was run: as §2
Pseudomonas aeruginosa [11] = assay: Antimicrobial activity against Pseudomonas aeruginosa assessed as inhibition of microbial growth at 45 uM after 24 hrs; assay type: functional, organism-based; how it was run: as §2
Acinetobacter baumannii [12] = assay: Antimicrobial activity against Acinetobacter baumannii assessed as inhibition of microbial growth at 45 uM after 24 hrs; assay type: functional, organism-based; how it was run: as §2

Structure (SMILES) | MIC (Enterococcus faecium [1]) | MIC (Staphylococcus aureus [2]) | MIC (Klebsiella pneumoniae [3]) | MIC (Acinetobacter baumannii [4]) | MIC (Pseudomonas aeruginosa [5]) | MIC (Enterobacter cloacae [6]) | growth inhibition (GI) (Klebsiella pneumoniae [7]) | growth inhibition (GI) (Enterococcus faecium [8]) | growth inhibition (GI) (Staphylococcus aureus [9]) | growth inhibition (GI) (Enterobacter cloacae [10]) | growth inhibition (GI) (Pseudomonas aeruginosa [11]) | growth inhibition (GI) (Acinetobacter baumannii [12])
CCCCCCCN1C(=N)NC[C@@H]1CCCCN1C[C@@H](CCC)NC1=N | inactive | inactive | inactive | inactive | inactive | inactive |  |  |  |  |  | 
N=C1NC[C@H](CCCCN2C[C@@H](Cc3cccc4ccccc34)N(CCCCC3CCCCC3)C2=N)N1CCCCC1CCCCC1 |  |  |  |  |  |  | Active | Active | Active | Active | Active | Active
CCC(C)CN1C(=N)N(CCCC[C@H]2CNC(=N)N2CC2CCCCC2)C[C@@H]1[C@@H](C)CC (stereo partly drawn) | inactive | inactive | inactive | inactive | inactive | inactive |  |  |  |  |  | 
N=C1NC[C@H](CCCCN2C[C@H](CC3CCCCC3)N(CCc3ccc(-c4ccccc4)cc3)C2=N)N1CCCCC1CCCCC1 |  |  |  |  |  |  | Active | Active | Active | Active | Active | Active
CCCCCCCN1C(=N)N(CCCC[C@H]2CNC(=N)N2CCC23CC4CC(CC(C4)C2)C3)C[C@@H]1CC1CCCCC1 |  |  |  |  |  |  | Active | Active | Active | Active | Active | Active
CCCCCCCN1C(=N)N(CCCC[C@H]2CNC(=N)N2CCc2cccc(C(F)(F)F)c2)C[C@H]1Cc1cccc2ccccc12 |  |  |  |  |  |  | Active | Active | Active | Active | Active | Active
N=C1NC[C@H](CCCCN2C[C@@H](Cc3cccc4ccccc34)N(CCCCC3CCCCC3)C2=N)N1CCC12CC3CC(CC(C3)C1)C2 |  |  |  |  |  |  | inactive | inactive | inactive | inactive | inactive | inactive
N=C1NC[C@H](CCCCN2C[C@@H](Cc3cccc4ccccc34)N(CCc3ccc(-c4ccccc4)cc3)C2=N)N1CCc1cccc(C(F)(F)F)c1 |  |  |  |  |  |  | Active | Active | Active | Active | Active | Active
CC1CCC(CN2C(=N)NC[C@@H]2CCCCN2CCNC2=N)CC1 (stereo partly drawn) | inactive | inactive | inactive | inactive | inactive | inactive |  |  |  |  |  | 
CCCCCCCN1C(=N)NC[C@@H]1CCCCN1CCNC1=N | inactive | inactive | inactive | inactive | inactive | inactive |  |  |  |  |  | 
CCCCCCCN1C(=N)NC[C@@H]1CCCCN1C[C@H]([C@@H](C)CC)N(CC(C)CC)C1=N (stereo partly drawn) | inactive | inactive | inactive | inactive | inactive | inactive |  |  |  |  |  | 
CCCCCCCN1C(=N)NC[C@@H]1CCCCN1C[C@H]([C@@H](C)CC)NC1=N | inactive | inactive | inactive | inactive | inactive | inactive |  |  |  |  |  | 
CCCCCCCN1C(=N)NC[C@@H]1CCCCN1C[C@H]([C@@H](C)CC)N(CCc2cccc(C)c2)C1=N | inactive | inactive | inactive | inactive | inactive | inactive |  |  |  |  |  | 
CC[C@H](C)[C@H]1CN(CCCC[C@H]2CNC(=N)N2CC2CCC(C)CC2)C(=N)N1CCc1cccc(C)c1 (stereo partly drawn) | inactive | inactive | inactive | inactive | inactive | inactive |  |  |  |  |  | 
CC[C@H](C)[C@H]1CN(CCCC[C@H]2CNC(=N)N2CC2CCC(C)CC2)C(=N)N1 (stereo partly drawn) | inactive | inactive | inactive | inactive | inactive | inactive |  |  |  |  |  | 
Cc1cccc(CCN2CCN(CCCC[C@H]3CNC(=N)N3CC3CCCCC3)C2=N)c1 | inactive | inactive | inactive | inactive | inactive | inactive |  |  |  |  |  | 
Cc1cccc(CCN2CCN(CCCC[C@H]3CNC(=N)N3CC3CCC(C)CC3)C2=N)c1 (stereo partly drawn) | inactive | inactive | inactive | inactive | inactive | inactive |  |  |  |  |  | 
CCC(C)CN1CCN(CCCC[C@H]2CNC(=N)N2CC2CCCCC2)C1=N (stereo partly drawn) | inactive | inactive | inactive | inactive | inactive | inactive |  |  |  |  |  | 
CCC(C)CN1CCN(CCCC[C@H]2CNC(=N)N2CC2CCC(C)CC2)C1=N (stereo partly drawn) | inactive | inactive | inactive | inactive | inactive | inactive |  |  |  |  |  | 
CCCCCCCN1C(=N)NC[C@@H]1CCCCN1C[C@@H](CCC)N(CC(C)CC)C1=N (stereo partly drawn) | inactive | inactive | inactive | inactive | inactive | inactive |  |  |  |  |  | 

Second part, led by results:

MIC (Enterococcus faecium [1]) | MIC (Staphylococcus aureus [2]) | MIC (Klebsiella pneumoniae [3]) | MIC (Acinetobacter baumannii [4]) | MIC (Pseudomonas aeruginosa [5]) | MIC (Enterobacter cloacae [6]) | Structure (SMILES) | growth inhibition (GI) (Klebsiella pneumoniae [7]) | growth inhibition (GI) (Enterococcus faecium [8]) | growth inhibition (GI) (Staphylococcus aureus [9]) | growth inhibition (GI) (Enterobacter cloacae [10]) | growth inhibition (GI) (Pseudomonas aeruginosa [11]) | growth inhibition (GI) (Acinetobacter baumannii [12])
inactive | inactive | inactive | inactive | inactive | inactive | CCC[C@@H]1CN(CCCC[C@H]2CNC(=N)N2CC2CCC(C)CC2)C(=N)N1CCc1cccc(C)c1 (stereo partly drawn) |  |  |  |  |  | 
inactive | inactive | inactive | inactive | inactive | inactive | CC[C@H](C)[C@H]1CN(CCCC[C@H]2CNC(=N)N2CC2CCCCC2)C(=N)N1 |  |  |  |  |  | 
inactive | inactive | inactive | inactive | inactive | inactive | CCCCCCCN1C(=N)NC[C@@H]1CCCCN1CCN(CC(C)CC)C1=N (stereo partly drawn) |  |  |  |  |  | 
inactive | inactive | inactive | inactive | inactive | inactive | CCCCCCCN1C(=N)NC[C@@H]1CCCCN1C[C@@H](CCC)N(CCc2cccc(C)c2)C1=N |  |  |  |  |  | 
inactive | inactive | inactive | inactive | inactive | inactive | CCC[C@@H]1CN(CCCC[C@H]2CNC(=N)N2CC2CCCCC2)C(=N)N1CC(C)CC (stereo partly drawn) |  |  |  |  |  | 
inactive | inactive | inactive | inactive | inactive | inactive | CCC(C)CN1C(=N)N(CCCC[C@H]2CNC(=N)N2CC2CCC(C)CC2)C[C@@H]1[C@@H](C)CC (stereo partly drawn) |  |  |  |  |  | 
inactive | inactive | inactive | inactive | inactive | inactive | N=C1NCCN1CCCC[C@H]1CNC(=N)N1CC1CCCCC1 |  |  |  |  |  | 
inactive | inactive | inactive | inactive | inactive | inactive | CCCCCCCN1C(=N)NC[C@@H]1CCCCN1CCN(CCc2cccc(C)c2)C1=N |  |  |  |  |  | 
inactive | inactive | inactive | inactive | inactive | inactive | CCC[C@@H]1CN(CCCC[C@H]2CNC(=N)N2CC2CCCCC2)C(=N)N1 |  |  |  |  |  | 
inactive | inactive | inactive | inactive | inactive | inactive | CCC[C@@H]1CN(CCCC[C@H]2CNC(=N)N2CC2CCC(C)CC2)C(=N)N1 (stereo partly drawn) |  |  |  |  |  | 
inactive | inactive | inactive | inactive | inactive | inactive | CCC[C@@H]1CN(CCCC[C@H]2CNC(=N)N2CC2CCC(C)CC2)C(=N)N1CC(C)CC (stereo partly drawn) |  |  |  |  |  | 
inactive | inactive | inactive | inactive | inactive | inactive | CCC[C@@H]1CN(CCCC[C@H]2CNC(=N)N2CC2CCCCC2)C(=N)N1CCc1cccc(C)c1 |  |  |  |  |  | 
inactive | inactive | inactive | inactive | inactive | inactive | CC[C@H](C)[C@H]1CN(CCCC[C@H]2CNC(=N)N2CC2CCCCC2)C(=N)N1CCc1cccc(C)c1 |  |  |  |  |  | 
